The results in this text go back to ChEMBL document CHEMBL3091303, “1,3-Dialkyl-substituted tetrahydropyrimido[1,2-f]purine-2,4-diones as multiple target drugs for the potential treatment of neurodegenerative diseases” (Bioorg Med Chem, 2013).

Molecules are shown by their SMILES.

Data set [1] addresses T1, Adenosine receptor A2a (Rattus norvegicus, UniProt P30543). In words: Displacement of [3H]MSX-2 from adenosine A2A receptor in rat brain striatum. In kind it is tissue-based. A general note: Loss of bound radioactivity is the signal in a displacement assay; it reports binding, not function.
The target of data set [2] is T2, Adenosine receptor A1 (Rattus norvegicus, UniProt P25099).
T2 sequence (P25099 whole entry): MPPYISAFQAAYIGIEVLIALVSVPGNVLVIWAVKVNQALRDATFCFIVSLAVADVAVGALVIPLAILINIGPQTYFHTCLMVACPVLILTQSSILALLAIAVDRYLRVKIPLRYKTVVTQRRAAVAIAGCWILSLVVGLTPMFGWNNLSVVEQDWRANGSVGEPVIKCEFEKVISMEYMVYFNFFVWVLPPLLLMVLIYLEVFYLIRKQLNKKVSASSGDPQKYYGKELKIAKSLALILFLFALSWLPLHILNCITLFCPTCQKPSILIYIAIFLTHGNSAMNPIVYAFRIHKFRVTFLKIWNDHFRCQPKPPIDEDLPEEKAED
Briefly: Binding affinity to rat adenosine A1 receptor.

Data set [3] deals with T3, Adenosine receptor A3 (Rattus norvegicus, UniProt P28647).
T3 sequence (P28647 whole entry): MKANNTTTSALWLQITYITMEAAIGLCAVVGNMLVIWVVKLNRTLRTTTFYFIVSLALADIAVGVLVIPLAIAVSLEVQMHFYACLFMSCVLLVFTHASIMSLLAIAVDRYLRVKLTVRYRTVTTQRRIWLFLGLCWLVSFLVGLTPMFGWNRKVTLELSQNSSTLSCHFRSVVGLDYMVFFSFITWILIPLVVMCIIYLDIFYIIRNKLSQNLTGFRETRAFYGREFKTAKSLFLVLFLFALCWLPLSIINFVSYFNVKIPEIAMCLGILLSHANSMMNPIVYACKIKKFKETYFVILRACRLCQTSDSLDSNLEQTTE
Briefly: Binding affinity to rat adenosine A3 receptor.

Data set [4] concerns the target T4, Amine oxidase [flavin-containing] B (Homo sapiens, UniProt P27338).
T4 sequence (P27338 whole entry): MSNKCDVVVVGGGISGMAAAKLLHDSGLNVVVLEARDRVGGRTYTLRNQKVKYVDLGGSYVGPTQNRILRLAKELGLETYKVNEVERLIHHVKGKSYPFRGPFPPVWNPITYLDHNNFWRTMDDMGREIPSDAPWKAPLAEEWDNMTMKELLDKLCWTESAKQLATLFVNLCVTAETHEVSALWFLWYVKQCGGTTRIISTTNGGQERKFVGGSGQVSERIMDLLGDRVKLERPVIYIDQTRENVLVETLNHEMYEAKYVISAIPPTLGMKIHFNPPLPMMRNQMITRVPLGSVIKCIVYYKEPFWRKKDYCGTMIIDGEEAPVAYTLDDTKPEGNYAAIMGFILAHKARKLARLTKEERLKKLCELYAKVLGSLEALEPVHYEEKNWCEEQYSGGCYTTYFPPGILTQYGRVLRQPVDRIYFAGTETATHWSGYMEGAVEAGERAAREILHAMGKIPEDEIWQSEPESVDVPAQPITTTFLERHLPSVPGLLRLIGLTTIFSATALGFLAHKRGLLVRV
In words: Inhibition of human MAO-B.

For data set [5], the target named is T1, Adenosine receptor A2a. In words: Binding affinity to rat adenosine A2A receptor.
Data set [6] deals with T2, Adenosine receptor A1. Briefly: Displacement of [3H]CCPA from adenosine A1 receptor in rat brain cortex. Format: tissue-based. The gist of the method:
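Radioligand binding to rat A1 receptors in rat brain cortical membrane preparations. Values are given as Ki, or as % inhibition of radioligand binding at the indicated concentration.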

Data set [7] has as its target T5, Adenosine receptor A3 (Homo sapiens, UniProt P0DMS8).
T5 sequence (P0DMS8 whole entry): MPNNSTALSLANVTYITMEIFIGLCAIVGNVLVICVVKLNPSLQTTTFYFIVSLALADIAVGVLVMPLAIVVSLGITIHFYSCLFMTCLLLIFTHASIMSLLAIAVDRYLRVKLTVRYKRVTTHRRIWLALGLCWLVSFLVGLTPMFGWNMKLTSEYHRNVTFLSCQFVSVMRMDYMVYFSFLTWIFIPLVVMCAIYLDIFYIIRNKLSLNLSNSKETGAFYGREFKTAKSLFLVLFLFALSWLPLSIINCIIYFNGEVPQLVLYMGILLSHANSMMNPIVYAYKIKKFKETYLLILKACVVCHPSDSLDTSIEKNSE
In words: Displacement of [3H]PSB-11 from human adenosine A3 receptor expressed in CHO cells. In kind it is cell-based.

The target of data set [8] is T6, Amine oxidase [flavin-containing] A (Homo sapiens, UniProt P21397).
T6 sequence (P21397 whole entry): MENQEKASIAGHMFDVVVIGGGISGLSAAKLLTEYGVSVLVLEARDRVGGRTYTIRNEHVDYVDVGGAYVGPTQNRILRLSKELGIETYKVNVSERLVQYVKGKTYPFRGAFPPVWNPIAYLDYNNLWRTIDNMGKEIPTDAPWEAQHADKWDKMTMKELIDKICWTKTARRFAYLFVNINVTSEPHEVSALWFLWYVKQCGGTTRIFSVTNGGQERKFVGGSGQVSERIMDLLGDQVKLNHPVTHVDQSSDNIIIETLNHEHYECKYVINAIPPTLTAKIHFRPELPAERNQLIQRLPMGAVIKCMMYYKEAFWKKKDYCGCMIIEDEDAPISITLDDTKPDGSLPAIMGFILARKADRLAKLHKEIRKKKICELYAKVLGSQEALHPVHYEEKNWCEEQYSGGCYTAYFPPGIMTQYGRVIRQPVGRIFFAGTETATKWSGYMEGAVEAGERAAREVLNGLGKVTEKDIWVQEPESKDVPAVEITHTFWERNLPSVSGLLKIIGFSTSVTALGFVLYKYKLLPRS
In words: Inhibition of human MAO-A. The gist of the method: (§1)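 Human MAO-A and MAO-B inhibition, screened first at a test concentration of 10 µM.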

Data set [9] addresses T7, MAO-A (amine oxidase [flavin-containing] A) (Homo sapiens, UniProt P21397).
T7 sequence (P21397 whole entry): T6 sequence (P21397 whole entry)
In words: Inhibition of human MAO-A at 10 uM relative to control. An outline of the steps: as §1

Data set [10] has as its target T8, Adenosine receptor A1 (Homo sapiens) (UniProt P30542).
T8 sequence (whole entry): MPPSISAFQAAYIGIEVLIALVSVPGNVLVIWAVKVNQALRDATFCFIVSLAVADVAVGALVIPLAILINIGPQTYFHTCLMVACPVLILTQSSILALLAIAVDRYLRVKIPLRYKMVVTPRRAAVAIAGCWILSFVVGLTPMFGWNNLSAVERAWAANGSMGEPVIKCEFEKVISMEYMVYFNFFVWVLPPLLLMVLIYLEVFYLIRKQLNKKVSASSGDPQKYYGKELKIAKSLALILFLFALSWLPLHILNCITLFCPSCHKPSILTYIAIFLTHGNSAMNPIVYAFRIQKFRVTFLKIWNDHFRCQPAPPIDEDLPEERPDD
In words: Displacement of [3H]CCPA from human adenosine A1 receptor expressed in CHO cells relative to control. To be noted: concentration not given here. In kind it is cell-based. The gist of the method: (§2)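 Radioligand binding to human receptors recombinantly expressed in Chinese hamster ovary (CHO) cells. Results are Ki, or % inhibition of radioligand binding at the indicated concentration.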

Data set [11] concerns Adenosine receptor A1/A2A (Homo sapiens). In words: Selectivity ratio of Ki for human adenosine A1 receptor to Ki for human adenosine A2A receptor.
Data set [12] deals with T9, Adenosine receptor A3 (Homo sapiens) (UniProt P0DMS8).
T9 sequence (whole entry): T5 sequence (P0DMS8 whole entry)
Briefly: Displacement of [3H]PSB-11 from human adenosine A3 receptor expressed in CHO cells relative to control. Set-up: concentration or dose not given beside the values. As to conditions: concentration not given here. Format: cell-based.

Data set [13] addresses T10, Adenosine receptor A2b (Homo sapiens, UniProt P29275).
T10 sequence (P29275 whole entry): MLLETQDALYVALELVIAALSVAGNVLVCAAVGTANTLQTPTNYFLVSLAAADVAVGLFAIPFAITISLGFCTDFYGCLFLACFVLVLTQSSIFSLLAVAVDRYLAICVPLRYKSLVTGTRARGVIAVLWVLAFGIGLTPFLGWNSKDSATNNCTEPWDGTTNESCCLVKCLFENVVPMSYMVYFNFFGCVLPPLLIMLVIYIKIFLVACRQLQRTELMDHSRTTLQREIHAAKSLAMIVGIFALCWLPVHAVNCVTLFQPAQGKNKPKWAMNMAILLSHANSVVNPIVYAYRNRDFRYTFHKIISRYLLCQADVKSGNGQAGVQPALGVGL
In words: Displacement of [3H]PSB-603 from human adenosine A2B receptor.

Data set [14] deals with T11, Adenosine receptor A2a (Homo sapiens, UniProt P29274). Briefly: Displacement of [3H]MSX-2 from human adenosine A2A receptor expressed in CHO cells. Format: cell-based. The gist of the method: as §2
T11 sequence (P29274 whole entry): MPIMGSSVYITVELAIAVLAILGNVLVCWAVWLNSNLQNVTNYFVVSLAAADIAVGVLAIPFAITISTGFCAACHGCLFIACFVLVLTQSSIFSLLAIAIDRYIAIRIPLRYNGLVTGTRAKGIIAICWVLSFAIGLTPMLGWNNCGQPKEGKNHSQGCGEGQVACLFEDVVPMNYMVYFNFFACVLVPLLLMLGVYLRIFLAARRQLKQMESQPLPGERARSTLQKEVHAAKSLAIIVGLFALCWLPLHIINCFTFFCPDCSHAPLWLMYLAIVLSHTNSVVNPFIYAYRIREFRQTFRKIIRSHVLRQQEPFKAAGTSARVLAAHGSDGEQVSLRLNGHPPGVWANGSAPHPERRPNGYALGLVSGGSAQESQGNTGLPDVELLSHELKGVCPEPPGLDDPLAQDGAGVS
The next data set is filed under the species Rattus norvegicus. In words: Selectivity ratio of Ki for adenosine A2A receptor in rat brain striatum to Ki for adenosine A1 receptor in rat brain cortex. Format: tissue-based.
Data set [15] has as its target T12, MAO-B (amine oxidase [flavin-containing] B) (Homo sapiens, UniProt P27338).
T12 sequence (P27338 whole entry): T4 sequence (P27338 whole entry)
Briefly: Inhibition of human MAO-B at 10 uM relative to control. The gist of the method: as §1

For data set [16], the target named is T13, Adenosine receptor A1 (Homo sapiens, UniProt P30542).
T13 sequence (P30542 whole entry): T8 sequence (whole entry)
In words: Displacement of [3H]CCPA from human adenosine A1 receptor expressed in CHO cells. In kind it is cell-based. The gist of the method: as §2

Data set [17] deals with T13, Adenosine receptor A1. Briefly: Binding affinity to human adenosine A1 receptor.
Data set [18] deals with T10, Adenosine receptor A2b. Briefly: Binding affinity to human adenosine A2B receptor.
In data set [19] the target is T11, Adenosine receptor A2a. In words: Binding affinity to human adenosine A2A receptor.
Data set [20] has as its target T5, Adenosine receptor A3. In words: Binding affinity to human adenosine A3 receptor.
Data set [21] can be described thus: Ratio of Ki for human adenosine A1 receptor to Ki for adenosine A1 receptor in rat brain cortex. Format: tissue-based.
Data set [22] deals with T14, Adenosine receptor A2b (Homo sapiens) (UniProt P29275).
T14 sequence (whole entry): T10 sequence (P29275 whole entry)
Briefly: Displacement of [3H]PSB-603 from human adenosine A2B receptor relative to control. Further details: concentration or dose not given beside the values. As to conditions: concentration not given here.

T1 sequence (P30543 whole entry): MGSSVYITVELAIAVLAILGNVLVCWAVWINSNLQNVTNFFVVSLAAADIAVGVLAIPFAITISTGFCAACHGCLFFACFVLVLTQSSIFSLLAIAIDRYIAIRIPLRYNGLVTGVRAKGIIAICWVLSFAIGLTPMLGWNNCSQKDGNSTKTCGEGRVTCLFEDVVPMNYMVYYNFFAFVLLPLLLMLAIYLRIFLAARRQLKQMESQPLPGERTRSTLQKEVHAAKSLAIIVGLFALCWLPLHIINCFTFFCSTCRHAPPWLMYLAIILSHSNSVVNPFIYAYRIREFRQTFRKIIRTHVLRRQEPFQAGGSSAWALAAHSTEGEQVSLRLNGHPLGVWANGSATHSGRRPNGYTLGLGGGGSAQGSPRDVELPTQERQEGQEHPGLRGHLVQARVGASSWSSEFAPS

For `C#CCn1c(=O)c2c(ncn2C)n(C)c1=O`, the inhibition constant Ki is 5.6 µM at Adenosine receptor A2a [1]; 11 µM at Adenosine receptor A1 [2]; greater than 10 µM on Adenosine receptor A3 [3]; 5.6 µM on Adenosine receptor A2a [5]; 11 µM on Adenosine receptor A1 [6]; greater than 10 µM at Adenosine receptor A3 [7]. The IC50 in data set [4] and in data set [8] was greater than 10 µM each time. The compound further came in with an inhibition at 10 µM in [9] of 3%.
On to `C#CCn1c(=O)c2c(nc3n2CCCN3c2cccc(Br)c2)n(C)c1=O`, for which the inhibition was 21% in [10] and 34% in [12]. The Ratio Ki was greater than 35 in [11] and 3 in the data set filed under Rattus norvegicus. Also, the Ki on Adenosine receptor A2b [13] is 3.86 µM; on Adenosine receptor A2a [1] it was 0.932 µM; at Adenosine receptor A2a [14], 0.284 µM; on Adenosine receptor A1 [6] it was 0.313 µM; on Adenosine receptor A3 [7], greater than 10 µM; on Adenosine receptor A1 [16], greater than 10 µM. Also, in [4], the IC50 is 10 µM. Also, the inhibition at 10 µM in [15] was 46%.
In the case of `Cn1c(=O)c2c(nc3n2CCCN3c2ccc(F)cc2)n(C)c1=O`, the Ki was 10 µM at Adenosine receptor A2b [13]; 16.7 µM at Adenosine receptor A1 [17]; 1.18 µM on Adenosine receptor A2a [14]; greater than 25 µM at Adenosine receptor A1 [2]; 10 µM on Adenosine receptor A2b [18]; 1.88 µM on Adenosine receptor A2a [19]. Moreover, the Ki on Adenosine receptor A2a [5] was 0.147 µM; at Adenosine receptor A1 [6], greater than 25 µM; at Adenosine receptor A3 [7] it was 13.3 µM; on Adenosine receptor A1 [16], 16.7 µM; on Adenosine receptor A3 [20] it was 13.3 µM.
As for `C#CCn1c(=O)c2c(nc3n2CCCN3CCc2ccccc2)n(C)c1=O`, the inhibition in [12] was 10%; in data set [22], 3%. The Ki at Adenosine receptor A2b [13] is greater than 1 µM; at Adenosine receptor A2a [1] it was 0.827 µM; on Adenosine receptor A2a [14], 1.2 µM; on Adenosine receptor A1 [6], 0.632 µM; on Adenosine receptor A3 [7] it was greater than 1 µM; at Adenosine receptor A1 [16] it was 11.6 µM. This compound also had an IC50 in data set [4] greater than 10 µM. In addition, the Ratio Ki in [21] is 18. Moreover, in data set [15], 10 µM produced 2% inhibition.
With `C#CCn1c(=O)c2c(nc(/C=C/c3cccc(OC)c3)n2C)n(CCCO)c1=O`, the inhibitory constant (Ki) at Adenosine receptor A2a [14] and on Adenosine receptor A2a [19] was 0.00538 µM throughout.
Consider `C#CCn1c(=O)c2c(nc3n2CCCN3c2cccc(OC)c2)n(C)c1=O`, for which the inhibition is 20% in data set [12] and 8% in data set [22]. The Ki on Adenosine receptor A2b [13] was greater than 1 µM; on Adenosine receptor A2a [1], 3.03 µM; at Adenosine receptor A1 [6], 0.469 µM; on Adenosine receptor A3 [7], greater than 1 µM; on Adenosine receptor A1 [16], 9.49 µM. This compound also returned an IC50 in data set [4] greater than 10 µM. In data set [21], the Ratio Ki was greater than 10. In [15], this compound had an inhibition at 10 µM of 36%.

One may read the Ki as a dissociation constant, usually derived from enzyme kinetics or from competition with a known ligand. As a reminder, the IC50 is the concentration at which inhibition is half-maximal. As a reminder, the inhibition is the drop in the measured response relative to a control, in per cent.
